Screening data from PubChem.
MT1-MMP act inh: blocks activation of human MT1-MMP; AID 651647; 0.061% of 360,000 active; HT1080 RFP-PRO-GFP cells, GFP/RFP ratio fluorescence, overnight; percent of plate control window, DMSO zero; GFP/RFP ratio change, % at 20 µM; P50281;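 active means GFP/RFP ratio change of at least 30% with cell ATP level not reduced by more than half and red fluorescence within 50% of control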
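Assay system: HT1080 cells carrying an RFP-PRO-GFP reporter | Dosing: Single dose of 20 µM compound, 1% DMSO final | Incubation: Cells overnight before dosing, compound overnight, 37 °C, 5% CO2 | Evaluation: GFP/RFP fluorescence ratio | Control set: DMSO and RFP-L50D-GFP cell wells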
ADAM10 inh: ADAM10 inhibition, QFRET primary screen; 0.62% of 370,000 active; O14672; recombinant ADAM10, EDANS/DABCYL FRET peptide cleavage, 3 h; inhibition, % at 7 µM;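 active means inhibition above a per-campaign cutoff equal to the mean of compounds falling between control-based bounds plus 3 SD, cut at about 20% in these data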
ADAM17 inh: ADAM17 inhibition, QFRET primary screen | P78536 | recombinant ADAM17, EDANS/DABCYL FRET peptide cleavage | inhibition, % at 6.95 µM | 0.83% of 370,000 active | AID 720648;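 active means inhibition above the mean of compounds lying between control limits plus 3 SD, set per campaign, cut at about 8.5% in these data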
Target sequence (P78536 215-824 limits assumed): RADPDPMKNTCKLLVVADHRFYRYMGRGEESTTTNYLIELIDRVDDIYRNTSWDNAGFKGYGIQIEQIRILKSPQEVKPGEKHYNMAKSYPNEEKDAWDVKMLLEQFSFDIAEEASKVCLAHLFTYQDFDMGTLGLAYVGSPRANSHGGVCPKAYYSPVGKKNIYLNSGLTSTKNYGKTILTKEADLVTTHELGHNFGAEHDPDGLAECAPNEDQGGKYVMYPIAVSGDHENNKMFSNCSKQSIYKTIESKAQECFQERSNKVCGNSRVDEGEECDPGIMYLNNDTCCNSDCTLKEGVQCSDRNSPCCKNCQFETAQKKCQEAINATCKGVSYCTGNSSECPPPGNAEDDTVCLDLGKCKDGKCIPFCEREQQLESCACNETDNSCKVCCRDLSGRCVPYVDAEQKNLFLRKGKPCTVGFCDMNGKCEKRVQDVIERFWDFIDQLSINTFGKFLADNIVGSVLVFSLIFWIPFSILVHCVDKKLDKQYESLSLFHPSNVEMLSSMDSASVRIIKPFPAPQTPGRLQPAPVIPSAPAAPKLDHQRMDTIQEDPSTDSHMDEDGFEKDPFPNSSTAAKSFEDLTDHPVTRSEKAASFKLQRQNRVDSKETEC
MPTP block: blocks calcium-induced mitochondrial swelling. inhibition, % at 10 µM. isolated mouse mitochondria, Ca2+ swelling absorbance, 30 min. AID 602449. 1.4% of 360,000 active;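 active means inhibition of 50% or more, scaled per plate between neutral and stimulator controls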
GRIN3A LBD mod: modulates the human NR3A ligand-binding domain; NR3A LBD differential scanning fluorimetry, Tm shift; 0% = protein alone, 100% = glycine-bound protein; Tm shift relative to glycine control, % at 25 µM; 2.5% of 340,000 active;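 active means melting temperature shift of at least 10% of the positive control shift, at one fixed dose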
SKN-1 block: blocks SKN-1 activity in C. elegans. C. elegans VP596 Pgst-4::GFP/RFP ratio, acrylamide-induced, 24 h. inhibition, % at 21.8 µM. 0.49% of 360,000 active;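 active means interference check ratio from 0.5 to 1.5 plus GFP to RFP signal ratio inhibition reaching or exceeding a fixed threshold, cut at about 30% in these data, passing the limit was not always enough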
ADAM10 ctr: ADAM10 inhibition, counter-screen for ADAM17 exosite hits. shares compounds with ADAM17 inh. inhibition, % at 6.95 µM. recombinant ADAM10, EDANS/DABCYL FRET peptide cleavage, 3 h. 47% of 2,900 active;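 active means mean inhibition over the triplicate runs exceeds the activity threshold set in the earlier primary screen, cut at about 20% in these data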
ADAM17 confirm: confirmation of inhibitors of human ADAM17; shares compounds with ADAM17 inh; recombinant ADAM17, EDANS/DABCYL QFRET peptide cleavage; inhibition, % at 6.95 µM; 65% of 2,900 active; AID 743257;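 active means mean inhibition across replicates above the hit cutoff set in the primary screen, cut at about 8.5% in these data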
A number is an active result; - = inactive; . = no result given. Most compounds without a hit are left out; they make up all but 4.7% or so of the library.

SMILES	MT1-MMP act inh	ADAM10 inh	ADAM17 inh	MPTP block	GRIN3A LBD mod	SKN-1 block	ADAM10 ctr	ADAM17 confirm
Clc1ccc(-c2noc(CN(Cc3ccccn3)CC3CCCO3)n2)cc1 (configuration not stated)	-	-	-	-	-	-	.	.
CCC(C(=O)Nc1cccc(S(=O)(=O)N(C)c2ccccc2)c1)c1ccccc1 (configuration not stated)	-	-	9.3	-	-	40	-	8.7
COc1ccc(Nc2nc(C)c(-c3ccccc3)s2)cc1	-	-	9.1	-	-	-	-	-
Cc1ccc(C)c(C(=O)CCC(=O)N2CCN(c3cccc(C(F)(F)F)c3)CC2)c1	-	-	-	-	-	-	.	.
Cc1ccc(NC(=S)NCCc2ccc(F)cc2)c(C)c1	-	-	-	-	-	-	.	.
CCc1cccc2c(C(=O)COC(=O)c3ccccc3)c[nH]c12	-	-	-	-	-	-	.	.
O=C(N/N=C(\CC(=O)c1cccs1)C(F)(F)F)c1ccncc1	-	-	-	-	-	-	.	.
COc1ccc(OCC(=O)NS(=O)(=O)c2ccc(Cl)cc2)cc1	-	-	-	-	-	-	.	.
Clc1ccc(N2COC3c4cccc5cccc(c45)C32)cc1 (configuration not stated)	-	-	9.2	-	-	-	-	-
c1ccc(CSc2nnc(SCc3ccccn3)s2)nc1	-	-	9.0	-	-	-	-	-
Cc1ccc(C23CC4CC(CC(C(=O)N5CCN(C)CC5)(C4)C2)C3)cc1	-	-	-	-	-	-	.	.
CN(CCCNC(=O)C1CCC(CNS(=O)(=O)c2ccccc2)CC1)Cc1ccccc1 (configuration not stated)	-	-	-	-	-	-	.	.
NC(=O)c1ncn([C@@H]2O[C@H](CNCc3cc(Br)ccc3OCc3ccccc3)[C@@H](O)[C@H]2O)n1	-	-	-	-	-	-	.	.
Cc1cccc(C(C#N)c2nc3ccccc3nc2C(F)(F)F)c1 (configuration not stated)	-	-	8.7	-	-	-	-	-
COc1cccc(Oc2ccc(S(=O)(=O)N3CCCC3)cc2[N+](=O)[O-])c1	-	-	8.7	-	-	-	-	-
COc1ccc(Cl)cc1NC(=O)C(=O)N/N=C/c1cc(C)n(-c2ccc(C)cc2)c1C	-	-	-	-	-	-	.	.
Cc1cccc(S(=O)(=O)Nc2ccc(-c3nc4ccc(C)cc4s3)cc2)c1	-	-	-	-	-	-	.	.
Clc1ccc(-n2c(SCc3cccc4ccccc34)nnc2-c2ccccn2)cc1	.	-	11	.	.	.	27	14
CCCCN(C(=O)CSc1nnc(-c2ccc(Cl)cc2)o1)c1c(N)n(CC(C)C)c(=O)[nH]c1=O	-	-	-	-	-	-	.	.
COc1cccc(C#Cc2ccc3c(c2)O[C@H](CN(C)S(=O)(=O)c2ccccc2F)[C@H](C)CN([C@H](C)CO)S3(=O)=O)c1	-	-	11	-	.	-	-	-
OC(COCc1ccc2c(c1)OCO2)CN1CCN(Cc2ccccc2)CC1 (configuration not stated)	-	-	-	-	-	-	.	.
COc1cc(C(c2c(C)[nH][nH]c2=O)c2c(C)[nH][nH]c2=O)ccc1OCc1ccc([N+](=O)[O-])cc1	-	-	10.0	-	-	-	-	13.2
CN(Cc1ccccc1)C(=O)c1[nH]cnc1C(=O)NCCCCCNC(=O)OC(C)(C)C	-	-	-	-	-	-	.	.
C=CC(=O)N1c2ccccc2Sc2ccc(NC(=O)OCC)cc21	-	-	-	-	-	-	.	.
O=C(CNC(=S)N(Cc1ccccc1)Cc1ccccc1F)NCc1ccccc1	-	-	9.1	-	-	-	30	13
SMILES	MT1-MMP act inh	ADAM10 inh	ADAM17 inh	MPTP block	GRIN3A LBD mod	SKN-1 block	ADAM10 ctr	ADAM17 confirm
COc1ccc(C)cc1NC(=O)CN(c1ccccc1F)S(C)(=O)=O	-	-	-	-	-	-	.	.
COc1ccc(N(C)S(=O)(=O)c2cccc(C(=O)OC(C(=O)Nc3cc(C)cc(C)c3)c3ccccc3)c2)cc1 (configuration not stated)	-	-	8.6	-	-	-	-	13
O=C(COc1ccccc1Cl)Nc1cnn(Cc2ccccc2)c1	-	-	9.4	-	-	-	-	-
Cc1cc2cc(CN(CCCO)S(=O)(=O)c3cccc4nsnc34)c(=O)[nH]c2cc1C	-	-	10.2	-	-	-	-	-
O=c1ccc2cc(S(=O)(=O)N3CCN(c4ccc(Cl)cc4)CC3)ccc2o1	-	-	-	-	-	-	.	.
C/C(=N\N=C1\NC(=O)CS1)c1cccs1	-	-	11	-	-	-	-	-
CC(C)n1nc(C(=O)OCC(=O)N2CC(=O)Nc3ccccc32)c2ccccc2c1=O	-	-	-	-	-	-	.	.
COc1cc(/C=N/NC(=O)c2cc(-c3ccccc3OC(C)C)nc3ccccc23)ccc1O	-	-	11	-	-	-	-	15
O=C(N/N=C/c1cccc2ccccc12)c1ccncc1	-	-	-	-	-	-	.	.
O=C(Nc1cccnc1)c1cc(-c2cccnc2)nc2ccc(Br)cc12	-	-	-	-	-	-	.	.
COc1ccc(CC(=O)NC(=S)Nc2ccc(S(=O)(=O)NC(C)(C)C)cc2)cc1	-	-	9.9	-	-	-	32	15
CCCCC(CC)C(=O)Oc1ccc(O)c(C(C)(C)C)c1 (configuration not stated)	-	-	12	-	-	-	-	-
COc1ccc(C)cc1NC(=O)CN(C)S(=O)(=O)c1ccc2c(c1)CCCN2C(C)=O	-	-	9.0	-	-	-	-	-
CCOC(=O)c1sc(SC)c2c1CCCC2=O	-	-	9.3	-	-	-	-	-
CC(C)C[C@H]1CN([C@@H](Cc2ccc(O)cc2)CN2CCC[C@@H]2CN2C(=S)NC[C@@H]2Cc2ccccc2)C(=S)N1CCc1ccccc1	-	-	8.9	-	.	-	34	20
O=C(Cc1ccc(NC(=O)C2CCCN(C(=O)C3CCCC3)C2)cc1)Nc1cccc(C(=O)N2CCCC2)c1 (configuration not stated)	-	-	-	-	-	-	.	.
COc1ccc(C2C(C#N)=C(N)Nc3onc(C(C)(C)C)c32)c(OC)c1 (configuration not stated)	-	-	8.7	-	-	-	-	-
